Assay results published in ChEMBL document CHEMBL1132183 (J Med Chem, 1999).

What was measured:
[1] = molecular target: T1, Alpha-1B adrenergic receptor (Rattus norvegicus) (UniProt P15823); assay: Antagonism of Alpha-1B adrenergic receptor subtype (-)-phenylephrine-induced contraction of rat spleen; type: functional, tissue-based
T1 sequence (whole entry): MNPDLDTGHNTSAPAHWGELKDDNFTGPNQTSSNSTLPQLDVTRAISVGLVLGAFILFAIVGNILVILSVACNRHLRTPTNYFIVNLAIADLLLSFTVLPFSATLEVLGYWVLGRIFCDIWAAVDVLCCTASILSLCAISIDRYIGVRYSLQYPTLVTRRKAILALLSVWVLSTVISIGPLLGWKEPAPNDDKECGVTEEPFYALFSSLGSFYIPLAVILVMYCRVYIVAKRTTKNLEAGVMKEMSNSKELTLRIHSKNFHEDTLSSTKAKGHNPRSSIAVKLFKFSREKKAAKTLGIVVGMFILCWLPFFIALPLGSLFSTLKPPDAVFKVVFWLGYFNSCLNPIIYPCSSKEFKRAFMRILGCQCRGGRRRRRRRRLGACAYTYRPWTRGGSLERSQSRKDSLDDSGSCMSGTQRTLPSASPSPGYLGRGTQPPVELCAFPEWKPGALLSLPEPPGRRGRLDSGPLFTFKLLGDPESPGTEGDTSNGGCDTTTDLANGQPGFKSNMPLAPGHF
Method in brief: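 Rat spleen, isometric cumulative (–)-phenylephrine curves at 30-min intervals; first discarded, second taken as control. Antagonist was equilibrated 30 min before the next curve.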

[2] = molecular target: T2, Alpha-1A adrenergic receptor (Rattus norvegicus) (UniProt P43140); assay: Antagonist activity against Alpha-1A adrenergic receptor (-)-noradrenaline-induced contraction of rat prostatic vas deferens; type: functional, tissue-based
T2 sequence (whole entry): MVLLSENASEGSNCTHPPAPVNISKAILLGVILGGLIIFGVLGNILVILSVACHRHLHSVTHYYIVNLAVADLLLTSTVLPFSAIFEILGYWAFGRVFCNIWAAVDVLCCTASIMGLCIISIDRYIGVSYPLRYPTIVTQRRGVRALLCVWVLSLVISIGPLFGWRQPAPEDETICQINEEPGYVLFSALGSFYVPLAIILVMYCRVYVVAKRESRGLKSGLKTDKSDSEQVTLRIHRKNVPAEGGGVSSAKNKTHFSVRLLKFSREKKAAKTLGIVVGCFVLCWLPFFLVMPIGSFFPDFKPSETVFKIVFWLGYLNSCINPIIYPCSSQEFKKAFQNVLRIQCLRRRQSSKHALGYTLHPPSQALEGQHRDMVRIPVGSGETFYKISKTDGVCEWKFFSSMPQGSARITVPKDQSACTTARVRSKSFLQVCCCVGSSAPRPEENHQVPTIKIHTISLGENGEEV
Method in brief: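 Isolated rat prostatic vas deferens with 0.01 μM desipramine in the bath. Isotonic cumulative (–)-noradrenaline curves were run at 30-min intervals: first discarded, second as control, then antagonist equilibrated 30 min before a new curve. pKb by Arunlakshana–Schild from dose ratios of EC50, at 2–3 antagonist concentrations, each tested four times.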

[3] = molecular target: T3, Alpha-1D adrenergic receptor (Rattus norvegicus) (UniProt P23944); assay: Alpha-1D adrenergic receptor subtype blocking activity (antagonism) against (-)-noradrenaline-induced contraction of rat thoracic aorta.; type: functional, tissue-based
T3 sequence (whole entry): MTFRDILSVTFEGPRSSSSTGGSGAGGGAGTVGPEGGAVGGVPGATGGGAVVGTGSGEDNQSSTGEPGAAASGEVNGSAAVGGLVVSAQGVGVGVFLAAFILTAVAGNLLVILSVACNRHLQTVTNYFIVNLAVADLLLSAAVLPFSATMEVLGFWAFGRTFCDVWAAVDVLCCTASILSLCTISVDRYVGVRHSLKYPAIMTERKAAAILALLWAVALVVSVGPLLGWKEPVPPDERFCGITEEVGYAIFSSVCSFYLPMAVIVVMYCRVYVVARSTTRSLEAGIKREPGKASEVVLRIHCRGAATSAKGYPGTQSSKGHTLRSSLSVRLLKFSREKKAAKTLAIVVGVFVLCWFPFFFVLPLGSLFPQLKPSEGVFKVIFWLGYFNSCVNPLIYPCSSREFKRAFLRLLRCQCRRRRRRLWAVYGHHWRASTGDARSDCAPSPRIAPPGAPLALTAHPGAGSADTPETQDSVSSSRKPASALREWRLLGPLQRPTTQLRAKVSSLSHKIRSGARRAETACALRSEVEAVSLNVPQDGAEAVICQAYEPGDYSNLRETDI
Method in brief: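 Helicoidal strips of rat thoracic aorta under 1 g tension, bath with 0.01 μM desipramine and 1 μM (±)-propranolol, equilibrated ≥1 h. Cumulative (–)-noradrenaline curves at 30-min intervals: first two discarded, third as control, fourth after 30-min antagonist exposure. pKb by Arunlakshana–Schild from EC50 dose ratios at 2–3 antagonist concentrations, each tested four times.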

[4] = molecular target: T4, 5-hydroxytryptamine receptor 1A (Homo sapiens, UniProt P08908); assay: Displacement of [3H]8-hydroxy-2-(di-n-propylamino)tetralin from human 5-hydroxytryptamine 1A receptor
T4 sequence (P08908 whole entry): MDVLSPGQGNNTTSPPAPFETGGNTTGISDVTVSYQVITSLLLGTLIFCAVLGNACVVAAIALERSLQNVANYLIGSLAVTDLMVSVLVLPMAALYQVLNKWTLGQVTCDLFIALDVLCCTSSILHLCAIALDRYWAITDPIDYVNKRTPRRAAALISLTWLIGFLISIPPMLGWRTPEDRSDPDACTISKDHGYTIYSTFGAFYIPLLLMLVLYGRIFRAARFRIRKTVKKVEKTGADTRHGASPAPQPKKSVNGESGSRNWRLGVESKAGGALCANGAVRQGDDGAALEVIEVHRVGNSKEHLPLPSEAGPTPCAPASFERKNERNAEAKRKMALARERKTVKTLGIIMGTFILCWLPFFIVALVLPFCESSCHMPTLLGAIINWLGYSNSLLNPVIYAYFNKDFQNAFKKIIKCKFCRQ
Method in brief: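 Membranes of HeLa cells stably transfected with human 5-HT1A (genomic clone G-21), in 50 mM Tris-HCl pH 7.4, 2.5 mM MgCl2, 10 μM pargiline. […] Nonspecific binding defined with 10 μM 5-HT. Filtration, scintillation counting. Ki by Cheng–Prusoff; 2–3 experiments in triplicate.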

[5] = molecular target: T5, Alpha-1A adrenergic receptor (Homo sapiens, UniProt P35348); assay: Displacement of [3H]prazosin from human cloned Alpha-1A adrenergic receptor
T5 sequence (P35348 whole entry): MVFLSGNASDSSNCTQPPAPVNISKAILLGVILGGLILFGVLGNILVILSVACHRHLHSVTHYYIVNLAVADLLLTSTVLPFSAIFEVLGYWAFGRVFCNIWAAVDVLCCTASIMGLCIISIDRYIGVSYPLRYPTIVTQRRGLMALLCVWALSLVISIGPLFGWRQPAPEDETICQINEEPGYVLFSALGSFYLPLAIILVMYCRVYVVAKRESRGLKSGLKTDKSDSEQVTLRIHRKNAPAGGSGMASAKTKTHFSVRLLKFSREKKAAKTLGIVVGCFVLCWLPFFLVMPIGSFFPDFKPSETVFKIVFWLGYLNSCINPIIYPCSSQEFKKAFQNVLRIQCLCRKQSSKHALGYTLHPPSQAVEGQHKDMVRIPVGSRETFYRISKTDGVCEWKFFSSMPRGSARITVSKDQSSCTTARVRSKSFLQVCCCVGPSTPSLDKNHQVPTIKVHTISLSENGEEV
Method in brief: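 CHO cells stably transfected with each human α1 subtype; 30 μg membrane protein in 50 mM Tris-HCl pH 7.4 with 0.1–0.4 nM [3H]prazosin, 30 min at 25 °C. Competitors 1 pM–10 μM. Nonspecific binding defined with 10 μM phentolamine. Filtration, scintillation counting. Ki by Cheng–Prusoff; 2–3 experiments in triplicate.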

[6] = molecular target: Serotonin 2 (5-HT2) receptor (Rattus norvegicus, UniProt P30994+P08909+P14842); assay: Displacement of [3H]ketanserin from rat brain 5-hydroxytryptamine 2 receptor
Method in brief: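 Rat cerebral cortex membranes (male Sprague–Dawley) in Tris-HCl pH 7.4 with 10 μM pargiline and 0.1% ascorbic acid were incubated 20 min at 37 °C with 0.7–1.3 nM [3H]ketanserin (5-HT2A). Nonspecific binding was defined by 2 μM ketanserin. Bound label was counted after filtration, and Ki was derived by Cheng–Prusoff.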

## COc1ccccc1O[C@@H]1CCC(NCC2COc3ccccc3O2)C1O (stereo in doubt; 6) [listing 1 of 2 here]
[1]
  pKb: 6.8
[2]
  pKb: 6.56
[3]
  pKb: 7.3

## COc1cccc(OC)c1O[C@@H]1CCC(NCC2COc3ccccc3O2)C1O (stereo in doubt; 8) [listing 1 of 2 here]
[4]
  Ki: 0.0339 µM

## COc1cccc(OC)c1OCCNCC1COc2ccccc2O1 (stereo not drawn)
[5]
  Ki: 0.000427 µM
[1]
  pKb: 8.21
[2]
  pKb: 9.36
[3]
  pKb: 8.6
[4]
  Ki: 0.00209 µM
[6]
  Log Ki: -6

## COc1cccc(OC)c1O[C@@H]1CCC(NCC2COc3ccccc3O2)C1O (stereo in doubt; 7) [listing 1 of 2 here]
[4]
  Ki: 0.0501 µM

## OC1C(NCC2COc3ccccc3O2)CC[C@H]1Oc1ccccc1 (stereo in doubt; 4)
[1]
  pKb: 6.47
[2]
  pKb: 5.7
[3]
  pKb: 7.85

## COc1cccc(OC)c1O[C@@H]1CCC(NCC2COc3ccccc3O2)C1O (stereo in doubt; 8) [listing 2 of 2 here]
[1]
  pKb: 6.17
[2]
  pKb: 5.79
[3]
  pKb: 6.94

## OC1C(NCC2COc3ccccc3O2)CC[C@H]1Oc1ccccc1 (stereo in doubt; 3)
[1]
  pKb: 6.45
[2]
  pKb: 5.48
[3]
  pKb: 7.66

## COc1ccccc1O[C@@H]1CCC(NCC2COc3ccccc3O2)C1O (stereo in doubt; 5) [listing 1 of 2 here]
[1]
  pKb: 6.24
[2]
  pKb: 5.68
[3]
  pKb: 7.15

## COc1ccccc1O[C@@H]1CCC(NCC2COc3ccccc3O2)C1O (stereo in doubt; 6) [listing 2 of 2 here]
[4]
  Ki: 0.0269 µM

## COc1cccc(OC)c1O[C@@H]1CCC(NCC2COc3ccccc3O2)C1O (stereo in doubt; 7) [listing 2 of 2 here]
[1]
  pKb: 6.27
[2]
  pKb: 5.89
[3]
  pKb: 7.32

## COc1ccccc1O[C@@H]1CCC(NCC2COc3ccccc3O2)C1O (stereo in doubt; 5) [listing 2 of 2 here]
[4]
  Ki: 0.0245 µM
